# Rows were chosen to be rich in hits. Some 4.5% of all compounds tested hit in one or more screens of this group.
# MDM2 E3 inh: MDM2-luciferase reporter signal enhancers, primary screen, MDM2 E3 ligase inhibitor project, cell-based, luminescence, 1536-well; E3 ubiquitin-protein ligase Mdm2 (Homo sapiens), Q00987; cell-based MDM2 ubiquitination luciferase reporter, 2 h; 0 = plate control, 100 = twice control, blank-subtracted; signal enhancement, % at 5 µM; 210,000 compounds, 0.11% hits;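 active = signal enhancement of 30% or more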;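 also: luminescence tracks abundance of the self-degrading MDM2-luciferase fusion protein; higher signal means inhibition of MDM2 E3 ligase activity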
#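 Test system: mammalian cells stably expressing self-ubiquitinating, self-degrading MDM2 E3–luciferase fusion; Amount: 2000 cells in each well; Medium: DMEM; Schedule: 4 h settle plus 2 h compound, 37 °C; Technique: SteadyLite luciferase luminescence after 15 min room-temperature reagent incubation; Benchmarks: plate control and blank wells.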
# STAT1 act: STAT1 signaling activators, primary screen, cell-based, HTS, luciferase reporter. NIH 3T3 STAT1-luciferase reporter, IFN-gamma, luminescence; 100% = IFN-gamma alone, no compound. activation (% of control), % at 5.5 µM. 200,000 compounds, 2.6% hits. AID 932, 2007;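 active = activation above the screen-wide mean activation plus 3 SD, cut at about 130% in these data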;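 also: raw ratio to IFN-gamma control signal so 100% means no change and 0% no light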
# APP 5'UTR act: activators of APP 5'UTR luciferase reporter, primary screen, SH-SY5Y cells. SH-SY5Y APP 5'UTR luciferase reporter, luminescence; zero percent = DMSO vehicle wells. activation, % at 2 µM. 190,000 compounds, 1% hits;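 active = activation above a set limit, based on mean plus 3 SD of controls, cut at about 140% in these data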
# PERK inhibitor: block of dimerizer-induced PERK translation repression, primary screen, PERK inhibitor project, CHO PERK-DD cells, SEAP luminescence, HTS. CHO PERK-DD fusion, SEAP luminescence translation reporter. inhibition, % at 5.6 µM. 220,000 compounds, 0.17% hits;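 active = inhibition above the mean inhibition of all tested compounds plus 3 SD, set separately per screening campaign, cut at about 2.9% in these data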;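 also: PERK kinase domain activated by AP20187 dimerizer at 100 nM; 0% = DMSO with dimerizer and 100% = rapamycin at 8.4 µM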
# Target sequence (Q9NZJ5 whole entry, looked up, the tested form may be a part): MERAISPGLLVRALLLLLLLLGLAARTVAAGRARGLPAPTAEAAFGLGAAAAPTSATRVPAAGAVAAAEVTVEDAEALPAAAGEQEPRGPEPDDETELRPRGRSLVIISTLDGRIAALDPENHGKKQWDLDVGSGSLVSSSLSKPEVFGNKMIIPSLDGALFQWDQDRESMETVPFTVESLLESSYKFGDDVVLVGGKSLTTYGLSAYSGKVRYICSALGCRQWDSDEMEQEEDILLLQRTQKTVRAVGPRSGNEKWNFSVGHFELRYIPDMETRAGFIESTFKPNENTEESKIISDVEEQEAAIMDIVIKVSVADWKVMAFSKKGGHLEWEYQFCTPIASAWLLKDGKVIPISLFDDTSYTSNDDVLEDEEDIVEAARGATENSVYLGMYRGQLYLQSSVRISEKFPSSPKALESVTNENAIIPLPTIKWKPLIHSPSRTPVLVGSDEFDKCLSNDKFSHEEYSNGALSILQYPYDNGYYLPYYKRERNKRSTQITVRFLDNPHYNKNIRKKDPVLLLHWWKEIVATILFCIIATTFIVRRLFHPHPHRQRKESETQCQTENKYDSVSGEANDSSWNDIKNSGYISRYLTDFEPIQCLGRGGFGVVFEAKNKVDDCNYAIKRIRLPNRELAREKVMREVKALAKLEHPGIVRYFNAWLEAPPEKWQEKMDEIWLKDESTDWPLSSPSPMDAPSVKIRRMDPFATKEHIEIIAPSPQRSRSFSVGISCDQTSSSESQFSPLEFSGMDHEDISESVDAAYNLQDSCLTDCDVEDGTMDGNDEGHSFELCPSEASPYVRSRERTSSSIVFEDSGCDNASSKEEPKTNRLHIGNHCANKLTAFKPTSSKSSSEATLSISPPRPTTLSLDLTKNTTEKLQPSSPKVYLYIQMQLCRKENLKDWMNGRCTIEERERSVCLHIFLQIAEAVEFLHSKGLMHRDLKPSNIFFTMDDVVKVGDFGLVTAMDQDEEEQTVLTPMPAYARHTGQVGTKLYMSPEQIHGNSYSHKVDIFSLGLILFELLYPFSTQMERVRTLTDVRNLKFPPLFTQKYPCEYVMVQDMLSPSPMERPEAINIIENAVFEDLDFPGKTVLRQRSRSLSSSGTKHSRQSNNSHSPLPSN
# NF-kB expr up: activators of NF-kB expression in neurons, primary screen, cell-based, HTS; human neuronal cells, NF-kB reporter expression; hits give high values; fold change at 12.5 µM; 190,000 compounds, 1.6% hits; AID 1239, 2008; in the data active = fold change above about 3.3
# AHR act: AHR activators, primary screen, cell-based, luminescence, luciferase reporter, human; activation, % at 5 µM; AID 2796, 2010; Aryl hydrocarbon receptor (Homo sapiens), P35869; AHR-responsive luciferase reporter cells; 320,000 compounds, 2.5% hits; in the data active = activation above about 47%;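 also: 0% = vehicle wells and 100% = reference agonist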
# Active calls of the source: *; . = not tested or not shown.
SMILES,MDM2 E3 inh,STAT1 act,APP 5'UTR act,PERK inhibitor,NF-kB expr up,AHR act
CC1(C)CC(=O)C/C(=N/NC(=O)CCCOc2ccc(Cl)cc2Cl)C1,-7.2,100.3,-3.1,0.7,0.83,9.3
O=C(CCc1nc2sc3c(c2c(=O)[nH]1)CCCC3)N1CCN(c2ccccc2)CC1,.,.,.,.,.,4.0
O=C(Nc1ccc2c(c1)OCCO2)c1cc2sccc2n1Cc1ccc(F)cc1,-3.9,113.6,58.0,-0.4,0.98,64.3*
Cn1c(=O)c2c([nH]c(=O)n2C)n(Cc2ccccc2)c1=O,.,.,.,.,.,-2.6
O=C(c1ccncc1)N1CCN(S(=O)(=O)c2ccccc2Br)CC1,.,.,.,.,.,0.3
COc1cccc(NC(=S)Nc2cc(C)cc(C)n2)c1,-11.9,.,.,-1.6,.,66.3*
COC(=O)c1ccccc1OCCCOc1ccc(C=O)cc1OC,-4.3,134.3*,90.7,0.7,1.24,0.4
C=CCNc1ncnc2sc(SC)nc12,-17.0,.,.,0.1,.,4.5
OCC1CCCCN1C(=S)Nc1cccc(Cl)c1 (stereo not drawn),-4.5,130.3*,26.8,0.3,0.84,0.4
Cc1ccc(Nc2nc(N3CCN(C)CC3)nc(N)c2[N+](=O)[O-])cc1C,3.3,90.0,-3.3,-0.2,1,1.0
O=C(c1cccc(S(=O)(=O)N2CCc3ccccc32)c1)N1CCOCC1,.,.,.,.,.,4.3
COc1ccc(NC(=O)c2ccco2)cc1NC(=O)c1cc2ccccc2o1,-14.4,95.4,-6.1,-1.0,1,62.5*
COC(=O)c1ccc(N=NNc2ccc(C(=O)OC)cc2)cc1,-25.3,148.0*,126.6,0.9,3.5*,1.2
COc1ccc(C2NC(=S)N3C(c4ccc(OC)cc4)NC(=S)N23)cc1 (stereo not drawn),-12.0,107.8,-6.3,0.5,1.18,-2.3
COc1ccccc1Oc1ccc(N/C=C/C(=O)c2ccc(C)o2)cc1,-13.3,132.1*,92.9,1.8,1.7,1.3
CCN(CC)c1ccc(/C=N/NC(=O)Nc2nonc2N)cc1,-11.2,114.9,-9.7,1.4,1.18,67.4*
Nc1ccc(Nc2nc(-c3ccncc3)cs2)cc1,.,112.0,40.1,0.1,1.64,90.6*
Cc1oc2cc(O)ccc2c(=O)c1Oc1ccccc1Br,-10.8,92.4,12.6,0.9,0.9,59.2*
CCC(=O)Nc1cc2nn(-c3ccccc3)nc2cc1Cl,-37.4,143.6*,116.1,1.1,2.69,50.7*
Cc1cc(C)c2cc3c(N)c(C(=O)N4CCOCC4)sc3nc2c1,3.1,143.5*,85.8,0.8,0.93,22.8
COc1cccc(NC(=O)c2cnc[nH]2)c1,.,.,.,.,.,5.8
CCn1c(/C=C/c2cc[n+](C)cc2)nc2ccccc21,.,.,.,.,.,-0.6
CCN(Cc1ccccc1)S(=O)(=O)c1cc(C(=O)NC2CCCCCC2)ccc1OC,0.4,91.3,6.4,-2.2,0.89,-0.4
C=CCN=c1scc(-c2ccccc2)n1/N=C/c1ccccn1,-0.5,214.7*,99.3,0.9,7.47*,34.9
CCCN(C(=O)c1cc(C)ccc1C)c1c(N)n(Cc2ccccc2)c(=O)[nH]c1=O,.,.,.,.,.,-1.4
SMILES,MDM2 E3 inh,STAT1 act,APP 5'UTR act,PERK inhibitor,NF-kB expr up,AHR act
C=CCN(CC=C)C(=S)NC(=O)c1ccc(OC)cc1,-30.2,94.3,-10.4,2.1,1.08,51.1*
CCCCNc1n[n+](C)c(-c2cccc(C)c2)s1,34.8*,.,.,.,.,.
CCc1ccc(OCC(=O)NC(=S)Nc2ccc(F)cc2)c(Br)c1,-10.5,97.0,25.3,-1.1,1.01,-0.4
Cc1c(O)ccc(/C=N/Nc2nc(-c3cccnc3)nc3ccccc23)c1O,-26.0,.,.,1.1,.,26.8
COc1cccc2sc(Nc3nc(-c4ccccn4)cs3)nc12,-25.3,136.3*,-83.7,0.7,0.86,39.5
COc1cc(-c2noc(-c3cccs3)n2)cc(OC)c1OC,-5.9,111.6,6.1,0.1,1.34,47.7*
COc1ccc(C)cc1NS(=O)(=O)c1ccc(NC(=O)CN(c2cc([N+](=O)[O-])ccc2C)S(C)(=O)=O)cc1,-9.8,118.4,-59.3,0.1,0.66,47.7*
CCN(c1cccc(C)c1)S(=O)(=O)c1cc2c3c(c1)CCN3C(=O)CC2,.,.,.,.,.,-0.9
COc1ccc(-c2nnc(SCC(=O)c3ccc[nH]3)o2)cc1,-7.6,105.9,94.2,0.6,4.7*,14.5
NC(=O)CC[C@H](NC(=O)c1ccc(F)cc1)C(=O)OCC(=O)NCc1ccc(F)cc1,-4.1,92.1,12.6,1.6,1.19,-0.2
COc1cccc(NCc2cc(=O)oc3cc(-c4ccccc4)c(O)cc23)c1,-14.7,97.2,13.5,-0.5,1.31,75.9*
Oc1ccccc1-n1c(-c2ccccc2)ccc1-c1ccccc1,.,.,.,0.4,.,50.9*
O=c1oc2ccccc2cc1-c1nc2ccccc2o1,-19.9,121.5,151.8*,1.0,4.39*,15.8
Cc1cc(C)nc(Nc2nc(-c3ccccc3)cs2)n1,.,.,.,.,.,75.2*
COc1ccc(Nc2cccc(Cl)c2)c(C(=O)O)c1,-8.2,106.0,-7.2,0.6,3.57*,-0.2
O=C(Nc1cccn2ncnc12)c1ccc(Cl)cc1Cl,-17.6,91.2,-4.1,0.4,1,3.0
Cc1cc(C)c(C(=O)NCC(=O)c2ccccc2)c(C)c1,.,.,.,.,.,-2.5
CC(=O)c1cccc(N=Nc2c(-c3ccccc3)[nH]n(-c3ccccc3)c2=O)c1,-14.1,105.3,-17.0,1.6,0.4,2.3
Cc1n[nH]c(=S)n1/N=C/c1c(O)ccc2ccccc12,.,.,.,.,.,19.8
Cc1[nH]n(-c2ccccc2)c(=O)c1N=Nc1ccc(F)cc1,.,.,.,.,.,65.4*
COc1ccc(OCc2cc(C(=O)N3CCC(c4ccccc4)CC3)no2)c(Cl)c1,.,.,.,.,.,7.4
CC1(C)Oc2ccc(C(=O)NC3CCCC3)cc2N(CC(=O)N2CCOCC2)C1=O,-5.8,95.1,11.9,-0.4,1.15,-1.1
O=C(Oc1ccc(-c2cnc3ccccc3n2)cc1)c1ccc(Br)o1,-31.5,134.9*,112.6,0.4,2.92,1.5
CCN(CC(=O)c1c(N)n(C)c(=O)n(C)c1=O)c1cccc2ccccc12,-0.6,94.7,3.6,-0.6,0.72,50.0*
COC(=O)C1C(=O)c2c([nH]c(C(=O)OC3CCCCC3)c2C)CC1C (stereo not drawn),-6.7,125.4,123.7,0.4,1.65,-2.1
CC1CN(c2ccc(NS(=O)(=O)c3ccccc3)cc2C(=O)O)CC(C)O1 (stereo not drawn),1.2,.,.,0.3,.,0.9
CC(C)CCN(C(=O)C1=COCCO1)c1c(N)n(Cc2ccccc2)c(=O)[nH]c1=O,.,.,.,.,.,0.3

# Assay outcomes (PubChem)
